Laboratory results as given in ChEMBL document CHEMBL3616433, “Synthesis and anti-cancer potential of the positional isomers of NOSH-aspirin (NBS-1120) a dual nitric oxide and hydrogen sulfide releasing hybrid” (Bioorg Med Chem Lett, 2015).
Activity calls are given as the source filed them. No cut-off for these calls is given here.

What was measured:
HCT-15 = test: Cytotoxicity against human HCT15 cells assessed as growth inhibition after 24 hrs by MTT assay; type: functional, cell-based; details: HCT-15, 24 h
Method in brief: (§1)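 Cells grown in RPMI 1640 with 10% FBS, penicillin/streptomycin, at 37°C and 5% CO2. Compounds came from 100 mM DMSO stocks, with final DMSO 1% in all media. Growth was read by colorimetric MTT kit after 24 h. IC50 came from dose-response curves. Mean ± SEM of three to five experiments, each in triplicate.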

HT-29 [1] = test: Cytotoxicity against human HT-29 cells assessed as growth inhibition after 24 hrs by MTT assay; type: functional, cell-based; details: HT-29, 24 h; method in brief: as §1
HT-29 [2] = test: Cell cycle arrest in human HT-29 cells assessed as accumulation at S phase at 1 to 2 times IC50 after 24 hrs using propidium iodide by flow cytometry; type: functional, cell-based
Method in brief: (§2)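 HT-29 cells (0.5×10^6) treated 24 h, then trypsinized, fixed in 70% ethanol (10 min, −20°C), held in PBS/1% FBS/0.5% NP-40 on ice 5 min, and stained with propidium iodide 40 µg/mL plus RNase IIA 200 µg/mL. Flow cytometry within 30 min, >10,000 events per subset. Phase percentages were taken from DNA-content histograms. Representative of two experiments agreeing within 10%.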

HT-29 [3] = test: Cell cycle arrest in human HT-29 cells assessed as accumulation at G0/G1 phase at 1 to 2 times IC50 after 24 hrs using propidium iodide by flow cytometry; type: functional, cell-based; method in brief: as §2
HT-29 [4] = test: Induction of apoptosis in human HT-29 cells assessed as early apoptotic cells at 100 to 1000 nM after 24 hrs using annexin-V staining by flow cytometry relative to control; type: functional, cell-based
Method in brief: (§3)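 HT-29 cells (0.5×10^6 cells/mL) treated 24 h, washed, and resuspended in Annexin binding buffer (HEPES pH 7.4, NaCl, CaCl2). They were stained with Annexin V-FITC (final 0.5 µg/mL) and propidium iodide (final 20 µg/mL) for 5–15 min at room temperature in the dark, then analysed by flow cytometry for early apoptotic cells. Mean ± SEM of 3 experiments in duplicate.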

HT-29 [5] = test: Cytotoxicity against human HT-29 cells assessed as reduction in PCNA expression at 100 to 1000 nM after 24 hrs by ELISA relative to vehicle treated control; type: functional, cell-based
Method in brief: (§4)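 HT-29 cells (1×10^6 cells/mL) exposed to a range of concentrations for 24 h. PCNA antigen was quantified by ELISA kit per the manufacturer's protocol and expressed as % of vehicle-treated cells. Mean ± SEM of 3 experiments run in duplicate; ANOVA with Tukey's test.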

HT-29 [6] = test: Induction of ROS generation in human HT-29 cells assessed as increase in intracellular peroxide level at 500 nM after 1 hr using DCFDA staining by flow cytometry relative to control; type: functional
Method in brief: (§5)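 Plate HT-29 cells at 0.3×10^6/well for 24 h, then treat 1 h. Trypsinize, wash in PBS, and incubate with DCFDA (10 µM) 30 min at 37°C in the dark. Read fluorescence by flow cytometry as fold over basal. Mean ± SEM of three independent experiments.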

HT-29 [7] = test: Cell cycle arrest in human HT-29 cells assessed as accumulation at G2/M phase at 1 to 2 times IC50 after 24 hrs using propidium iodide by flow cytometry; type: functional, cell-based; details: in the assay text read “G0/G1 phase” for “G2/M phase”; method in brief: as §2
HT-29 [8] = test: Induction of ROS generation in human HT-29 cells assessed as increase in intracellular superoxide anion level at 500 nM after 1 hr using DHE staining by flow cytometry relative to control; type: functional
Method in brief: (§6)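 HT-29 cells (0.3×10^6/well) plated for 24 h, then treated 1 h. They were trypsinized, PBS-washed, and loaded with dihydroethidium (5 µM) for 30 min at 37°C in the dark. Superoxide fluorescence was measured by flow cytometry relative to basal. Mean ± SEM of three independent experiments.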

HT-29 [9] = test: Induction of ROS generation in human HT-29 cells assessed as increase in intracellular peroxide level at 250 nM after 1 hr using DCFDA staining by flow cytometry relative to control; type: functional; method in brief: as §5
HT-29 [10] = test: Induction of ROS generation in human HT-29 cells assessed as increase in intracellular superoxide anion level at 250 nM after 1 hr using DHE staining by flow cytometry relative to control; type: functional; method in brief: as §6
HT-29 [11] = test: Induction of apoptosis in human HT-29 cells assessed as early apoptotic cells at 50 to 500 nM after 24 hrs using annexin-V staining by flow cytometry relative to control; type: functional, cell-based; method in brief: as §3
HT-29 [12] = test: Cell cycle arrest in human HT-29 cells assessed as accumulation at G0/G1 phase at 1 to 2 times IC50 after 24 hrs using propidium iodide by flow cytometry
HT-29 [13] = test: Cytotoxicity against human HT-29 cells assessed as reduction in PCNA expression at 50 to 500 nM after 24 hrs by ELISA relative to vehicle treated control; type: functional, cell-based; method in brief: as §4
HT-29 [14] = test: Cell cycle arrest in human HT-29 cells assessed as reduction in G2/M phase at 100 nM after 24 hrs using propidium iodide by flow cytometry (reference value: 28.5%); type: functional; design: scale not given: the % may be the effect or the level left; method in brief: as §2
HT-29 [15] = test: Cell cycle arrest in human HT-29 cells assessed as accumulation at G0/G1 phase at 100 nM after 24 hrs using propidium iodide by flow cytometry (reference value: 39.6%); type: functional; method in brief: as §2
HT-29 [16] = test: Induction of ROS generation in human HT-29 cells assessed as increase in intracellular superoxide anion level at 50 nM after 1 hr using DHE staining by flow cytometry relative to control
HT-29 [17] = test: Cytotoxicity against human HT-29 cells assessed as reduction in PCNA expression at 50 nM after 24 hrs by ELISA relative to vehicle treated control; type: functional; design: scale not given: the % may be the effect or the level left; method in brief: as §4
HT-29 [18] = test: Induction of ROS generation in human HT-29 cells assessed as increase in intracellular peroxide level at 50 nM after 1 hr using DCFDA staining by flow cytometry relative to control; type: functional; method in brief: as §5
HT-29 [19] = test: Cytotoxicity against human HT-29 cells assessed as reduction in PCNA expression after 24 hrs by ELISA; type: functional, cell-based; method in brief: as §4
HT-29 [20] = test: Cytotoxicity against human HT-29 cells assessed as reduction in PCNA expression at 25 nM after 24 hrs by ELISA relative to vehicle treated control; type: functional; design: scale not given: the % may be the effect or the level left; method in brief: as §4
HT-29 [21] = test: Induction of apoptosis in human HT-29 cells assessed as early apoptotic cells at 10 nM after 24 hrs using annexin-V staining by flow cytometry relative to control; type: functional; method in brief: as §3
HT-29 [22] = test: Cell cycle arrest in human HT-29 cells assessed as reduction in S phase at 100 nM after 24 hrs using propidium iodide by flow cytometry (reference value: 31.9%); type: functional; design: scale not given: the % may be the effect or the level left; method in brief: as §2
HT-29 [23] = test: Cytotoxicity against human HT-29 cells assessed as reduction in PCNA expression at 10 nM after 24 hrs by ELISA relative to vehicle treated control; type: functional; design: scale not given: the % may be the effect or the level left; method in brief: as §4
HT-29 [24] = test: Induction of apoptosis in human HT-29 cells assessed as early apoptotic cells at 25 nM after 24 hrs using annexin-V staining by flow cytometry relative to control; type: functional; method in brief: as §3
HT-29 [25] = test: Cell cycle arrest in human HT-29 cells assessed as reduction in S phase at 50 nM after 24 hrs using propidium iodide by flow cytometry (reference value: 31.9%); type: functional; design: scale not given: the % may be the effect or the level left; method in brief: as §2
HT-29 [26] = test: Induction of apoptosis in human HT-29 cells assessed as early apoptotic cells at 50 nM after 24 hrs using annexin-V staining by flow cytometry relative to control; type: functional; method in brief: as §3
HT-29 [27] = test: Cell cycle arrest in human HT-29 cells assessed as accumulation at G0/G1 phase at 50 nM after 24 hrs using propidium iodide by flow cytometry (reference value: 39.6%); type: functional; method in brief: as §2
HT-29 [28] = test: Cell cycle arrest in human HT-29 cells assessed as reduction in G2/M phase at 50 nM after 24 hrs using propidium iodide by flow cytometry (reference value: 28.5%); type: functional; design: scale not given: the % may be the effect or the level left; method in brief: as §2
HT-29 [29] = test: Induction of apoptosis in human HT-29 cells assessed as early apoptotic cells at 100 nM after 24 hrs using annexin-V staining by flow cytometry relative to control; type: functional; method in brief: as §3
HT-29 [30] = test: Cytotoxicity against human HT-29 cells assessed as reduction in PCNA expression at 100 nM after 24 hrs by ELISA relative to vehicle treated control; type: functional; design: scale not given: the % may be the effect or the level left; method in brief: as §4

O=C(CCCO[N+](=O)[O-])Oc1ccc(C(=O)Oc2ccc(-c3cc(=S)ss3)cc2)cc1Cl
IC50 (HCT-15): 0.33 µM
IC50 (HT-29 [1]): 0.06 µM

O=C(CCCO[N+](=O)[O-])Oc1ccc(Cl)cc1C(=O)Oc1ccc(-c2cc(=S)ss2)cc1
IC50 (HCT-15): 0.17 µM
IC50 (HT-29 [1]): 0.4 µM

COc1cc(C(=O)Oc2ccc(-c3cc(=S)ss3)cc2)ccc1OC(=O)CCCO[N+](=O)[O-]
IC50 (HCT-15): 0.22 µM
IC50 (HT-29 [1]): 0.13 µM

O=C(CCCO[N+](=O)[O-])Oc1ccc(C(=O)Oc2ccc(-c3cc(=S)ss3)cc2)cc1
Activity (HT-29 [2]): Active
Activity (HT-29 [3]): Active
Activity (HT-29 [4]): Active
Activity (HT-29 [5]): Active
fold change (FC) (HT-29 [6]): 11
IC50 (HCT-15): 0.38 µM
IC50 (HT-29 [1]): 0.45 µM
Activity (HT-29 [7]): Active
fold change (FC) (HT-29 [8]): 10

COc1ccc(OC(=O)CCCO[N+](=O)[O-])c(C(=O)Oc2ccc(-c3cc(=S)ss3)cc2)c1
IC50 (HCT-15): 0.38 µM
IC50 (HT-29 [1]): 0.2 µM

O=C(CCCO[N+](=O)[O-])Oc1cccc(C(=O)Oc2ccc(-c3cc(=S)ss3)cc2)c1
Activity (HT-29 [2]): Active
Activity (HT-29 [3]): Active
fold change (FC) (HT-29 [9]): 15
fold change (FC) (HT-29 [10]): 21
IC50 (HCT-15): 0.11 µM
IC50 (HT-29 [1]): 0.22 µM
Activity (HT-29 [11]): Active
Activity (HT-29 [12]): Active
Activity (HT-29 [13]): Active

O=C(CCCO[N+](=O)[O-])Oc1cccc(C(=O)Oc2ccc(-c3cc(=S)ss3)cc2)c1Cl
IC50 (HCT-15): 0.14 µM
IC50 (HT-29 [1]): 0.21 µM

CC(=O)Oc1ccccc1C(=O)O [ASPIRIN]
IC50 (HCT-15): > 5000 µM
IC50 (HT-29 [1]): > 5000 µM

COc1ccc(C(=O)Oc2ccc(-c3cc(=S)ss3)cc2)cc1OC(=O)CCCO[N+](=O)[O-]
IC50 (HCT-15): 0.33 µM
IC50 (HT-29 [1]): 0.43 µM

O=C(CCCO[N+](=O)[O-])Oc1ccccc1C(=O)Oc1ccc(-c2cc(=S)ss2)cc1
Activity (HT-29 [14]): 9.9%
Activity (HT-29 [15]): 71.9%
fold change (FC) (HT-29 [16]): 18
Activity (HT-29 [17]): 48%
fold change (FC) (HT-29 [18]): 16
Activity (HT-29 [19]): Dose-dependent effect
Activity (HT-29 [20]): 65%
Activity (HT-29 [21]): 15%
Activity (HT-29 [22]): 18.2%
Activity (HT-29 [23]): 80%
Activity (HT-29 [24]): 35%
IC50 (HCT-15): 0.057 µM
Activity (HT-29 [25]): 26.1%
Activity (HT-29 [26]): 65%
Activity (HT-29 [27]): 53.6%
Activity (HT-29 [28]): 20.3%
Activity (HT-29 [29]): 78%
Activity (HT-29 [30]): 20%
